From PubChem BioAssay
Compounds with a hit are over-represented: about 1.3% of the library has one in this group of screens.
LANA-H2A inh = blocks KSHV LANA binding to histone H2A/H2B | inhibition, % (no concentration beside the values) | Q9QR71 | cell-free LANA-H2A/H2B peptide, fluorescence polarization | actives 0.6% (n = 320,000); in the data active means inhibition mostly above about 10%, no sharp cut-off; inactive means mostly below about 6.7%
GSK3 alpha inh = human GSK-3 alpha kinase inhibition; P49840; inhibition, % at 10 µM; actives 0.1% (n = 320,000); AID 2650; ADP-Glo luminescence, 60 min;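 active means more than half of replicates show inhibition above 20%; inconclusive means some but at most half of replicates above 20% inhibition; inactive means no replicate shows inhibition above 20%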;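 further: GST-tagged GSK-3 alpha with peptide substrate and 25 µM ATP; 0% = DMSO neutral wells and 100% = GW8510 positive control wells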
TAG inh = inhibitors of triacylglycerol accumulation | H9c2 cells, Nile Red lipid (TAG) fluorescence; cells loaded with 200 µM oleic acid | inhibition, % at 12.5 µM | actives 0.66% (n = 230,000) | AID 651582;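 active means pattern-corrected inhibition of lipid staining of at least 50% with the nuclear-stain viability signal not falling by more than 50%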;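 further: 0% = DMSO wells and 100% = triacsin C control wells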
STK33 kinase inh = human STK33 kinase inhibition; Q9BYT3; purified STK33, MBP phosphorylation, ADP-Glo luminescence; inhibition, % at 10 µM; actives 0.073% (n = 320,000);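 active means inhibition at or above 25%, using the most active replicate where run in duplicate; inactive means inhibition below 25%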
GSK3B inh = inhibitors of human GSK3beta kinase; P49841; GST-GSK3beta kinase, ADP-Glo luminescence, 60 min; hits give low values; activity score (negative = inhibition), % at 10 µM; actives 0.038% (n = 300,000);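 active means more than half of replicate wells score below -50%, meaning over 50% inhibition versus plate controls; inconclusive means some replicates but at most half score below -50%; inactive means no replicate scores below -50%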;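 further: 0% = median DMSO wells and -100% = median GW8510 positive control wells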
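Test system: GST-tagged human GSK3beta kinase, cell-free; evaluation: activity score scaled between in-plate DMSO and GW8510 controls; measured by: ADP-Glo luminescence; incubation: 60 min reaction, RT; benchmarks: DMSO and 20 µM GW8510; reagent: peptide substrate plus 25 µM ATP (final); medium: Tris/MgCl2 kinase buffer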
Hep lipid drop = hepatic lipid droplet formation modulation; actives 0.4% (n = 240,000); inhibition, % at 6.5 µM; AML12 mouse hepatocytes, oleate lipid droplets, BODIPY imaging;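 active means lipid droplet intensity inhibited by at least 50%, with more than 500 cells counted; inconclusive means wells with under 300 cells, treated as cytotoxic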
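Assay system: AML12 hepatocytes (mouse); Probe or stimulus: oleic acid at 100 µM to induce lipid droplet formation; Dosing: compound at 6.5 µM only; Schedule: compound with oleate, overnight; Detection: fluorescence imaging, 20x objective, two fields per well; Measure: % inhibition of lipid droplet signal.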
H9c2 TAG conf = confirmation of triacylglycerol accumulation inhibitors | shares compounds with TAG inh | H9c2 lipid accumulation, Nile Red fluorescence; cells loaded with 200 µM oleic acid | inhibition, % at 12.5 µM | actives 71% (n = 990);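 active means mean inhibition across replicates of 40% or more; inactive means mean inhibition below 40%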;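 further: plate controls were DMSO only wells for no effect and Triacsin C treated wells for full effect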
Active calls of the source: *; ? = inconclusive; / = not tested or not shown.

SMILES | LANA-H2A inh | GSK3 alpha inh | TAG inh | STK33 kinase inh | GSK3B inh | Hep lipid drop | H9c2 TAG conf
Cc1cc(C(=O)CCC(=O)N2CCN(S(=O)(=O)c3ccccc3)CC2)c(C)s1 | 1 | -3 | 2 | / | 2 | / | /
O=C(Nc1sc2c(c1C(=O)O)CCC2)c1ccccc1Cl | 3 | -3 | / | -1 | -1 | 0 | /
CCOC(=O)CC1C(=O)NCCN1c1nc2ccc(C)cn2c(=O)c1/C=C1\SC(=S)N(CC(C)C)C1=O (centres undefined) | -31 | 0 | -56 | -1 | 2 | 41 | /
CCCc1nc2oc3c(NCCN(C)C)ncnc3c2c2c1CCCC2 | -7 | 9 | 58* | 2 | -8 | / | 24
N#C/C(=C\c1cc([N+](=O)[O-])c(N2CCCCC2)cc1N1CCCCC1)c1nn(-c2ccccc2)c(N)c1C#N | 2 | -2 | 51* | -1 | 1 | / | 53*
CCOC(=O)CSc1nnc(-c2cccnc2)o1 | 6 | -3 | -1 | -2 | 1 | 1 | /
CCCSc1ccc2nc(NC(=O)OC)[nH]c2c1 | 4 | 0 | 58* | 0 | -2 | -96 | 60*
O=c1c2c3nc4ccccc4nc3n(/N=C/c3ccccn3)c2ncn1-c1ccccc1 | -3 | 0 | 72* | 2 | 3 | 31 | 71*
NCCC(=O)N1c2ccccc2Sc2ccc(Cl)cc21 | -1 | -2 | 68* | -1 | 3 | -3 | 40
Cc1ccc(Cn2c(C(C)Nc3nc(-c4ccc(Cl)c([N+](=O)[O-])c4)cs3)nc3cc(C(F)(F)F)ccc32)cc1 (centres undefined) | -2 | 2 | 70* | 1 | 2 | / | 71*
CN(CC(=O)Nc1ccc(N2CCOCC2)cc1)C(=O)COc1ccccc1F | -4 | -1 | 2 | -1 | -1 | 4 | /
Cc1ccccc1N(CC(=O)N1CCCCCC1)S(C)(=O)=O | -1 | 1 | -2 | -1 | 0 | -3 | /
O=C(O)CCn1cc(/C=C\C(=O)c2ccc(Cl)cc2)c(-c2cccc(Br)c2)n1 | -5 | -3 | / | 15 | 0 | 15 | /
COc1ccc2cc(Br)ccc2c1CC(=O)NC1CC(C)(C)NC(C)(C)C1 | 1 | 4 | 64* | 7 | -3 | 8 | 12
CC(C)Cc1nnc(NC(=O)CSc2nc(O)c(Cc3ccccc3)c(=O)[nH]2)s1 | -6 | -2 | 7 | 0 | 0 | -8 | /
COc1cccc(N=Nc2ccc(O)c3ncccc23)c1 | 6 | -3 | / | -1 | 2 | 2 | /
COc1ccccc1N1CCN(CC(=O)Nc2cc(F)ccc2C)CC1 | -2 | 1 | 2 | -1 | -3 | 8 | /
CCOc1ccc2[nH]cc(S(=O)(=O)c3ccc(F)cc3)c(=O)c2c1 | 1 | 0 | -15 | -1 | 0 | / | /
COc1cc(/C=C2\SC(=Nc3ccc(F)cc3)N(c3ccc(F)cc3)C2=O)ccc1OCC(=O)O | 5 | -3 | / | 0 | 1 | -2 | /
COc1ccc(/C=N/n2c(-c3ccccc3)n[nH]c2=S)cc1 | 2 | 4 | / | 5 | 1 | 3 | /
CC(=O)Nc1ccc(C(=O)OCC(=O)N2CCCC2)cc1 | 1 | -1 | / | -1 | 1 | -2 | /
CNC(=O)c1ccc(-c2sc3nc(N4CCOCC4)c4c(c3c2N)CCCC4)o1 | 0 | 0 | 51* | 0 | 0 | / | 74*
O=C1OCCN1C(=O)[C@H]1[C@H](c2ccc(Cl)cc2)C(c2ccc(F)cc2)=NN1c1ccc(Br)cc1 | / | / | 105* | / | / | / | 10
COc1cc(/C=C2/NC(=O)N(Cc3ccccc3F)C2=O)ccc1O | -4 | 0 | 59* | 4 | 0 | 8 | 63*
COc1cc(C(CCN2CCCC(C)C2)c2c(OC)cc(OC)c3c(-c4ccccc4)cc(=O)oc23)cc(OC)c1OC (centres undefined) | 5 | 0 | 74* | 0 | -3 | 22 | 78*
SMILES | LANA-H2A inh | GSK3 alpha inh | TAG inh | STK33 kinase inh | GSK3B inh | Hep lipid drop | H9c2 TAG conf
CCn1c(Cc2ccccc2)nnc1SCC(=O)Nc1ccc(N2CCOCC2)c(Cl)c1 | 3 | 1 | -9 | 1 | 1 | -19 | /
O=C(NCc1ccccc1)C(c1ccccc1)N(C(=O)c1csnn1)C1CCCC1 (centres undefined) | 4 | -1 | / | -1 | 3 | 40 | /
Nc1ccc2c3c(cccc13)C(=O)N(c1ccccc1)C2=O | / | / | -10 | / | 1 | 22 | /
C=CC[C@@H](CC(=O)N(CCO)Cc1ccccc1)C(=O)N[C@H](COC(=O)[C@@H](CC=C)CC(=O)OC(C)(C)C)C(C)(C)C | 1 | -3 | 73* | 0 | / | / | 81*
COc1ccc(NC(=O)c2nc(C)c(C3(C)CC(c4ccccc4)=NO3)s2)cc1 (centres undefined) | 4 | -3 | 76* | -1 | -1 | -12 | 94*
CCOc1ccccc1/C=N/NC(=O)c1nnn(-c2nonc2N)c1CN1CCC(C)CC1 | 0 | 44 | / | 0 | 2 | -27 | /
COC(=O)[C@]1(C)N[C@H](c2ccc(-c3ccc(Cl)c(Cl)c3)c(OC)c2)[C@@H]2C(=O)N(C)C(=O)[C@@H]21 | 2 | -1 | 51* | -1 | -2 | / | 36
O=[N+]([O-])c1cccc(NC(=S)Nc2nc(-c3ccccc3Cl)cs2)c1 | 6 | 0 | 39 | -1 | 1 | -1 | /
Cc1ccc(C)c2c1CCC(=Cc1ccccc1[N+](=O)[O-])C2=O | / | / | -1 | / | / | / | /
CCOC(=O)c1[nH]cnc1N=Nc1c(O)ccc2ccccc12 | -4 | -4 | / | -2 | 0 | -42 | /
COc1cc(-c2cnc3c(NC=O)cc(-c4cccnc4)cn23)cc(OC)c1OC | / | / | 54* | / | / | / | 46*
COc1ccc(-c2nc(-c3ccccc3)c(-c3cc([N+](=O)[O-])ccc3C)[nH]2)cc1OC | -1 | -5 | 50* | 1 | 0 | 20 | 58*
COC(=O)c1ccc(NC(=O)COc2ccc(C3C(C#N)=C(N)Oc4c3ccc3ccccc43)cc2OC)cc1 (centres undefined) | 0 | 1 | 50* | 0 | 0 | / | 24
O=C(CSc1nc(=O)n(CCN2CCOCC2)c2c1CCCC2)Nc1ccc([N+](=O)[O-])cc1 | 0 | -3 | 9 | 0 | -4 | / | /
COc1ccc(/C=C/C(=O)c2c(C)nc3ccccn23)cc1 | -1 | -2 | 13 | -1 | 0 | / | /
Cn1c(=N)n(CC(=O)c2ccc(F)cc2)c2ccccc21 | 6 | 0 | / | 1 | 0 | / | /
C[C@H](O)[C@@H]1CN2CCc3c([nH]c4ccc(-c5ccc6c(c5)OCO6)cc34)[C@@H]2C[C@@H]1N(C)C(=O)Nc1ccc(F)cc1 | / | / | 82* | / | / | / | 69*
COc1cc(CC(=O)OCC(=O)c2ccc3c(c2)OCCO3)cc(OC)c1OC | -1 | 1 | 68* | 0 | 0 | -90 | 49*
COC(=O)C1=NN[C@H](C(=O)OC)[C@H]1c1ccccc1 | -10 | -1 | / | -2 | 3 | -7 | /
Cc1c(C(=O)NN)nn(-c2ccc(Cl)cc2)c(=O)c1C#N | 1 | -8 | 3 | -1 | -2 | -2 | /
